Experimental data reported in paper PMC4847003 (International Journal for Parasitology: Drugs and Drug …, 2015).
Structures can show the parent of a compound that is named as a salt. Where two headings read alike, the source gives them in different places.

Tests used:
[1] = Host cell number in the same well of the amastigote image-based assay; design: species or system mouse; settings: mouse, 3T3 host cells infected with T. cruzi
[2] = tested on: 3T3 host cells; assay: as above; design: species or system mouse; settings: for SI (3T3): 3T3 IC50 or highest dose tested / amastigote IC50
[3] = tested on: 3T3 cells; assay: Activity against sub-confluent 3T3 cells; assay type: cell-based, mouse; settings: at 73 μM, seeding density of 1000 cells per well
Procedure, shortened: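 3T3 cells seeded at 1000 to 62 cells/well in collagen-coated 384-well plates and grown 48 h. Wells were washed twice and refilled with growth medium. A test-compound dose series was added in duplicate per density, with 30 μM puromycin (positive) and 0.37% DMSO (negative) controls. After a further 48 h, 70 μM final resazurin was added. […] Averaged over duplicate experiments.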

[4] = tested on: HEK293 cells; assay: HEK293 viability assay; assay type: cell-based, human; settings: for IC50: read-out: IC50 HEK293 (μM ± SD); for Selectivity (SI) of T. cruzi amastigotes to HEK293 cells: based on solid samples
[5] = tested on: T. cruzi amastigotes; assay: Residual amastigotes following compound treatment, 48 and 72 h image-based assay; assay type: cell-based, Trypanosoma cruzi Tulahuen strain; settings: for Emax at 18 µM / IC50: Trypanosoma cruzi; for Emax at 18 µM: read-out: % of infections removed at Emax concentration; for IC50: read-out: IC50 value against T. cruzi amastigotes
Procedure, shortened: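 3T3 fibroblasts seeded at 1 × 10³ cells/well in collagen-coated 384-well plates, then infected with T. cruzi trypomastigotes. Free parasites were washed off with PBS after 24 h. Test compound was given as a dose series, pre-diluted 1:21 in water, for 48 or 72 h. Cells were fixed in 4% paraformaldehyde and stained with Hoechst in 0.1% Triton X-100. Residual intracellular spots at the Emax concentration were scored, including by eye.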

[6] = tested on: Trypanosoma cruzi amastigotes; assay: Image-based T. cruzi amastigote assay in 3T3 fibroblasts, 48 h compound exposure; assay type: cell-based, Trypanosoma cruzi Tulahuen strain; settings: Fibroblast
[7] = tested on: T. cruzi trypomastigotes; assay: Trypomastigote viability assay; assay type: cell-based, Trypanosoma cruzi Tulahuen strain; settings: for activity against the trypomastigote: Malaria Box retest; for IC50: read-out: IC50 T. cruzi Trypomastigote (μM ± SD)
[8] = tested on: Tulahuen strain parasites in U2OS cells; settings: 96 h treatment, high concentrations; ref Moraes et al., 2014; cited from earlier work
[9] = tested on: Y strain infection; settings: ref Moraes et al., 2014, cited from earlier work
[10] = read-out: T. cruzi amastigote IC50 (μM ± SD), Malaria Box sample stored in 100% DMSO, two independent experiments
[11] = read-out: 3T3 % activity highest dose, at 9.2 μM, DMSO sample
[12] = solid sample, 48 h, 2 independent experiments
[13] = Trypanosoma cruzi, read-out: T. cruzi Trypomastigote % activity at highest dose
[14] = read-out: IC50 value against T. cruzi amastigotes, Malaria Box primary screening

SMILES: CC[C@@]1(O)C(=O)OCc2c1cc1n(c2=O)Cc2cc3ccccc3nc2-1 [Camptothecin, camptothecin]
- cytotoxicity at 48 h, 5 µM [1]: 38%
- cytotoxicity at 48 h, 16.8 µM [1]: 44%
- SI (3T3) ([2]; library DMSO stock): >49.41
- SI (3T3) ([2]; solid sample): >55.56

SMILES: Cc1cc(C2CCCCC2)n(O)c(=O)c1 [Ciclopirox Olamine, ciclopirox olamine]
- cytotoxicity at 48 h, 136.5 µM [1]: 42%
- SI (3T3) ([2]; library DMSO stock): >3.54
- SI (3T3) ([2]; solid sample): > 35.0
- activity at 19 µM ([2]; Mus musculus, read-out: Host % activity at highest dose): 53%
- activity against 3T3 cells [3]: 38%
- IC50 ([4]; Homo sapiens, HEK293, 48 h): 1.4 ± 1.07 µM
- Selectivity index (SI) to HEK293 cells ([4]; Table 2 footnote a, solid sample): 0.36

SMILES: Clc1ccccc1C(c1ccccc1)(c1ccccc1)n1ccnc1 [Clotrimrazole HCl, clotrimazole, reference compound]
- residual amastigotes at the Emax concentration ([5]; 48 h incubation, 0.92 µM in Figure S3): amastigotes that appeared to remain

SMILES: CCOc1cccc2sc(N(Cc3cccnc3)C(=O)C3CCCCC3)nc12 [MMV001230]
- SI (3T3) ([2]; based on solid samples): > 87.26
- Selectivity (SI) of T. cruzi amastigotes to HEK293 cells [4]: > 94.52

SMILES: COc1ccc2sc(N(Cc3cccnc3)C(=O)c3ccc(C#N)cc3)nc2c1 [MMV001239, 4-cyano-N-(5-methoxy-1,3-benzothiazol-2-yl)-N-(pyridin-3-ylmethyl)benzamide]
- cytotoxicity against 3T3 cells [2]: no cytotoxicity detected
- SI (3T3) ([2]; based on solid samples): > 20.65
- % of infections removed at Emax concentration ([5]; 18 μM, 48 h incubation): Ninety
- Emax at 18 µM ([5]; 48 h): 90%
- IC50 [6, 10]: 0.86 ± 0.006 µM
- activity / cytotoxicity against HEK293 cells [4]: no cytotoxicity detected
- Selectivity (SI) of T. cruzi amastigotes to HEK293 cells [4]: > 22.37

SMILES: COc1ccc(C)c2sc(N(Cc3cccnc3)C(=O)c3ccc(C#N)cc3)nc12 [MMV001241]
- SI (3T3) ([2]; based on solid samples): > 31.59
- HEK293 % activity at highest dose ([4]; at 79.4 μM, solid sample): 44% at 79.4 μM
- Selectivity (SI) of T. cruzi amastigotes to HEK293 cells [4]: > 34.22

SMILES: O=C(Nc1nc(-c2ccccn2)cs1)c1ccccc1Br [MMV665909]
- activity against the trypomastigote [7]: active against the trypomastigote life cycle form
- IC50 ([7]; Malaria Box DMSO sample): 1.08 ± 0.01 µM
- IC50 ([7]; Malaria Box solid sample): 1.05 ± 0.13 µM
- cytotoxicity [2, 11]: 35%
- cytotoxicity ([2]; read-out: 3T3 % activity highest dose, at 73.3 μM, solid sample): 44%
- IC50 [4, 12]: 1.97 ± 0.65 µM

SMILES: COc1ccccc1N1CCN(C(CNS(=O)(=O)c2ccc(Cl)cc2)c2cccnc2)CC1 (stereo not drawn) [MMV665914, 4-chloro-N-(2-(4-(2-methoxyphenyl)piperazin-1-yl)-2-(pyridin-3yl)ethyl) benzene sulfonamide]
- SI (3T3) ([2]; based on solid samples): > 42.37
- cytotoxicity [2, 11]: 25%
- % of infections removed at Emax concentration ([5]; 18 μM, 48 h incubation): 97%
- % of parasites removed at Emax concentration ([5]; 18 μM, 72 h incubation): 99%
- Selectivity (SI) of T. cruzi amastigotes to HEK293 cells [4]: > 45.90

SMILES: Cc1[nH]c2ccccc2c(=O)c1CC=C(Cl)Cl [MMV665994, 3-(3,3-Dichloro-2-propen-1-yl)-2-methyl-4(1H)-quinolinone]
- inhibition at 87 µM [7, 13]: 52%
- SI (3T3) ([2]; based on solid samples): > 59.59
- Emax at 18 µM ([5]; 48 h): 97%
- IC50 [6, 10]: 0.66 ± 0.7 µM
- Selectivity (SI) of T. cruzi amastigotes to HEK293 cells [4]: > 64.55

SMILES: O=C(NC(c1ccccc1)c1ccc2cccnc2c1O)c1ccccc1 (stereo not drawn) [MMV666080]
- activity against the trypomastigote [7]: active against the trypomastigote life cycle form
- IC50 ([7]; Malaria Box DMSO sample): 0.9 ± 0.06 µM
- IC50 ([7]; Malaria Box solid sample): 0.52 ± 0.04 µM
- SI (3T3) ([2]; based on solid samples): > 25.77
- cytotoxicity [2, 11]: 40%
- cytotoxicity ([2]; read-out: 3T3 % activity highest dose, at 36.6 μM, solid sample): 34%
- activity / cytotoxicity against HEK293 cells [4]: active against HEK293 cells
- IC50 [4, 12]: 2.88 ± 0.9 µM

SMILES: CC1CS(=O)(=O)CCN1/N=C/c1ccc([N+](=O)[O-])o1 (stereo not drawn) [Nifurtimox, nifurtimox]
- cytotoxicity at 48 h, 153.1 µM [1]: 32%
- SI (3T3) ([2]; based on solid samples): > 231.8
- SI (3T3) ([2]; solid sample): >157.41
- activity against host cells ([2]; Malaria Box primary screening): no corresponding activity against host cells
- IC50 [6, 14]: 0.764 µM
- IC50 [6, 10]: 0.59 ± 0.1 µM
- Selectivity (SI) of T. cruzi amastigotes to HEK293 cells [4]: > 251.1

SMILES: COc1ccc(C[C@H](N)C(=O)N[C@H]2[C@@H](O)[C@H](n3cnc4c(N(C)C)ncnc43)O[C@@H]2CO)cc1 [Puromycin, puromycin]
- SI (3T3) ([2]; based on solid samples): 1.48
- SI (3T3) ([2]; library DMSO stock): 0.97
- SI (3T3) ([2]; solid sample): 1.75
- IC50 ([2]; Mus musculus, read-out: Host IC50 ± stdev, 3T3, run of library DMSO retest): 3040 ± 520 nM
- IC50 ([2]; Mus musculus, read-out: Host IC50 ± stdev, 3T3, run of solid sample retest): 2760 ± 690 nM
- IC50 [6, 14]: 2.35 µM
- IC50 [6, 10]: 2.54 ± 0.13 µM
- IC50 ([4]; Homo sapiens, HEK293, 48 h): 0.28 ± 0.04 µM
- Selectivity (SI) of T. cruzi amastigotes to HEK293 cells [4]: 0.12

SMILES: CN(C)c1ccc(Nc2c3ccccc3nc3ccccc23)cc1 [STL088556, N′-(acridin-9-yl)-N,N-dimethylbenzene-1,4-diamine]
- inhibition at 10.9 µM [7, 13]: 65%
- cytotoxicity at 48 h, 9.2 µM [1]: 30%
- cytotoxicity at 48 h, 73.3 µM [1]: 62%
- activity at 73 µM ([6]; read-out: T. cruzi amastigote % activity): 62%
- IC50 [6, 10]: 2.37 ± 1.51 µM
- activity at 79.4 µM ([4]; Homo sapiens, HEK293, read-out: HEK293 % activity at highest dose): 115%

SMILES: COc1c(C)c2c(c(O)c1C/C=C(\C)CCC(=O)[O-])C(=O)OC2.[Na+] [Sodium Mycophenolate, sodium mycophenolate]
- SI (3T3) ([2]; library DMSO stock): >19.11
- cytotoxicity ([2]; read-out: Host % activity at highest dose, 3T3, at 17.2 μM, library DMSO stock): 30%

SMILES: CC[C@@H]([C@H](C)O)n1ncn(-c2ccc(N3CCN(c4ccc(OC[C@@H]5CO[C@@](Cn6cncn6)(c6ccc(F)cc6F)C5)cc4)CC3)cc2)c1=O [posaconazole, reference compound]
- parasites reduced by [8]: 93%
- reduction of Y strain infection ([9]; 72 h exposure): 84%
- reduction of Y strain infection ([9]; exposure to 80 nM for 48 h): approximately 60%
- residual amastigotes at the Emax concentration ([5]; Emax of 50 nM, 48 and 72 h (Figure S5)): presence of a small number of amastigotes could be seen
- IC50 ([5]; 48 h): 6 ± 0.6 nM
- IC50 ([5]; 72 h): 4.9 ± 3.6 nM
